According to ChEMBL document CHEMBL1136527, “Antifungal activity of a Candida albicans GGTase I inhibitor-alanine conjugate. Inhibition of Rho1p prenylation in C. albicans” (Bioorg Med Chem Lett, 2003):
Values after ≈ are worked out from the molar mass of the structure shown.

How the values were obtained:
[1] = test system: Candida albicans; assay: Inhibitory of Candida albicans; format: functional
Method in brief: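 MIC against C. albicans SC5314 in YNBGlc medium: yeast nitrogen base without amino acids, supplemented with histidine, methionine, tryptophan, glutamine and 2% glucose.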

[2] = test system: Candida albicans; assay: Inhibition of Candida albicans after addition of amino acids at 1 mM; format: functional
Method in brief: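 MIC against C. albicans SC5314 in YNBGlc medium (YNB without amino acids plus histidine, methionine, tryptophan, glutamine, 2% glucose), further supplemented with an amino acid mixture at 1mM final, to compete for permease uptake.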

[3] = test system: Candida albicans; assay: Fungicidal activity against Candida albicans; format: functional
[4] = target: Protein farnesyltransferase (Candida albicans); assay: Inhibition of Candida albicans Farnesyltransferase
[5] = target: Geranylgeranyl transferase type I (Candida albicans); assay: Inhibition of Candida albicans Geranylgeranyl transferase type I

| MIC [1] [µg/mL] | MIC [2] [µg/mL] | IC50 [4] [nM] | IC50 [5] [nM] | SMILES | MFC [3] [µg/mL] |
| --- | --- | --- | --- | --- | --- |
| 1 (≈ 2.03 µM) | > 64 | 3000 | 10 | CC(C)C[C@H](NC(=O)C1(c2ccccc2)CCN(C(=O)[C@@H](N)CS)CC1)C(=O)N[C@@H](C)C(=O)O | 2 (≈ 4.06 µM) |
| > 128 | – | – | 5 | COC(=O)[C@H](CC(C)C)NC(=O)C1(c2ccccc2)CCN(C(=O)[C@@H](N)CS)CC1 | > 128 |
| > 128 | – | 200 | < 5 | CC(C)C[C@H](NC(=O)C1(c2ccccc2)CCN(C(=O)[C@@H](N)CS)CC1)C(=O)O | > 128 |
